Data as given in article PMC4094229 (European journal of medicinal chemistry, 2013).

Legend:
MDA-MB-231 cells = assay: Cell cycle distribution; type: cell-based, human; settings: 24 h
MCF-10A cells = assay: MTT cell viability assay, normal breast MCF-10A; type: cell-based, human
MCF-7 cells [1] = assay: Cell cycle distribution; type: cell-based, human; settings: 24 h
[2] = tested on: human breast cancer cell lines (MCF-7 and MDA-MB-231); assay: MTT assay, activity against cancer cells; type: cell-based; settings: 72 h, up to 50 μM
Method in brief: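 ATCC cells were used. MCF-7 was grown in DMEM with 10% FBS, insulin, pyruvate and NEAA; MDA-MB-231 in DMEM with 10% FBS, NEAA and L-glutamine. Cells were seeded at 3×10³/well and exposed 72 h to 0, 1, 5, 10, 25, 50 μM, with a DMSO vehicle. MTT (5 mg/mL stock) was added for 2–4 h at 37°C; formazan was dissolved in DMSO and read at A570. Viability = mean OD treated/DMSO control; IC50 from three separate experiments.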

MCF-7 cells [3] = assay: MTT cell viability assay, MCF-7; type: cell-based; settings: Homo sapiens, MCF7, 72 h, read-out: IC50 MCF-7, MTT, 72 h, 1-50 μM

C=C1C(=O)O[C@H]2C[C@H](C)[C@@]34C[C@@]5(C(=O)O[C@H]6C[C@@H](C)[C@@H]7[C@@H](OC(C)=O)C[C@H](O)[C@@]7(C)C[C@@H]65)[C@@H](C(C)=C3C[C@H]12)[C@@H]4O [Compound 1, Lineariifolianoid E]
effect on cell cycle progression (MDA-MB-231 cells; MDA-MB-231, 0, 1, 2.5 μM): dose-dependent cell cycle arrest in both S and G2/M phase | cell cycle arrest at 2.5 μM (MDA-MB-231 cells; MDA-MB-231, 2.5 μM): significant increase in the number of cells in both S and G2/M phases | toxicity to MCF-10A cells (MCF-10A cells; normal breast cell line): low toxicity | effect on cell cycle progression (MCF-7 cells [1]; MCF-7, 0, 1, 2.5 μM): dose-dependent cell cycle arrest in the G2/M phase | cell cycle arrest at 2.5 μM (MCF-7 cells [1]; MCF-7, 2.5 μM): a majority of the MCF-7 cells were arrested in the G2/M phase

C=C1C(=O)O[C@H]2C[C@H](C)[C@H]3[C@@H](O)C[C@@](C)(O)[C@@]34O[C@H]4[C@H]12 [Compound 6, 5α,6α-epoxy-2α,4α-dihydroxy-1β-guai-11(13)-en-12,8α-olide]
activity against cancer cells [2]: did not show visible activity

C=C1C(=O)O[C@@H]2CC(C)=C3[C@@H](OC(C)=O)C[C@@](C)(O)[C@@H]3[C@@H](O)[C@H]12 [Compound 7, 6α-hydroxyinuchinenolide B]
activity against cancer cells [2]: did not show visible activity

CC(=O)O[C@H]1C=C(CCO)[C@@H](C)C[C@H]2OC(=O)[C@@H](C)[C@@H]12 [Compound 9, 6β-acetoxysundiversifolide]
activity against cancer cells [2]: did not exhibit any noticeable activity

C=C1C(=O)O[C@@H]2CC(C)=C3[C@@H](C[C@H]12)[C@](C)(O)C[C@@H]3O [Compound 10, deacetylinuchinenolide B]
activity against cancer cells [2]: did not show visible activity

C[C@@H]1C2=C[C@H]3[C@@H](C[C@@]2(C)CC[C@@H]1O)OC(=O)[C@@H]3C [Compound 15, 3β-hydroxy-11α,13-dihydroalantolactone]
activity against cancer cells [2]: did not exhibit any noticeable activity

COc1cccc2c1C(=O)c1c(O)c3c(c(O)c1C2=O)C[C@@](O)(C(=O)CO)C[C@@H]3O[C@H]1C[C@H](N)[C@H](O)[C@H](C)O1 [Doxorubicin]
IC50 (MCF-7 cells [3]): 0.7 ± 0.06 µM

CC(=O)O[C@H]1C(=O)[C@@]2(C)[C@H]([C@H](OC(=O)c3ccccc3)[C@]3(O)C[C@H](OC(=O)[C@H](O)[C@@H](NC(=O)c4ccccc4)c4ccccc4)C(C)=C1C3(C)C)[C@]1(OC(C)=O)CO[C@@H]1C[C@@H]2O [Paclitaxel, reference compound]
IC50 (MCF-10A cells; Homo sapiens, MCF-10A, 72 h, read-out: IC50 MCF-10A): 0.427 ± 0.0554 µM
